TNAP inh noacc = human TNAP enzyme inhibitors, primary screen, biochemical, luminescent, no phosphate acceptor, uHTS; Alkaline phosphatase, tissue-nonspecific isozyme (Homo sapiens), P05186; purified TNAP, CDP-star luminescence, 30 min; inhibition, % at 20 µM; actives 0.26% (n = 200,000); AID 1012, 2008;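 active = tissue-nonspecific alkaline phosphatase inhibition above about 50% at 20 µM in the single-dose screen, limit read from the data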;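 note: 0% = DMSO negative control and 100% = EDTA positive control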
TNAP inh hiacc = human TNAP enzyme inhibitors, primary screen, biochemical, luminescent, high phosphate acceptor level, uHTS. Alkaline phosphatase, tissue-nonspecific isozyme (Homo sapiens), P05186. purified TNAP, CDP-star luminescence, 1 M DEA. inhibition, % at 20 µM. actives 0.03% (n = 200,000);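 active = over 50% inhibition of tissue-nonspecific alkaline phosphatase at 20 µM in the single-dose screen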;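 note: plate controls were DMSO wells for no effect and EDTA-quenched wells as full inhibition for full effect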
PKD1 inh = inhibitors of human PKD1 kinase, biochemical, fluorescence polarization | Serine/threonine-protein kinase D1 (Homo sapiens), Q15139 | actives 0.056% (n = 200,000) | AID 797, 2007 | inhibition, % (concentration not given with the values) | PKD1 kinase fluorescence polarization assay; in the data active = inhibition above about 50%
TNAP act hi DEA = TNAP activators at high phosphate acceptor level, primary screen, biochemical, luminescence, uHTS. Alkaline phosphatase, tissue-nonspecific isozyme (Homo sapiens), P05186. purified TNAP, CDP-star luminescence, 1 M DEA, 30 min; active compounds read high; 0 = EDTA background, 1 = DMSO-only activity. activation factor at 20 µM. 200,000 tested, under 10 active. AID 1136, 2008;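 active = activation factor at least 2 at 20 µM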
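Control set: EDTA negative control, DMSO positive control / Assay system: human TNAP / Quantity: TNAP 1/800 final / Evaluation: TNAP activation factor scaled between EDTA and DMSO control wells / Measured by: luminescent substrate turnover signal / Compound dosing: one dose, 20 µM / Times: 30 min enzyme reaction at room temperature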
FP interf 140K = fluorescence polarization interference in PKD1 assay, artefact control for PKD1 inhibitor project, biochemical, 140K library | shares compounds with PKD1 inh | PKD1 FP assay interference counter-screen | inhibition, % at 10 µM | 85 tested, under 10 active | AID 1315, 2008; call rule not given here
The depositor's hits bear a star. Only some compounds are listed: those with a hit (about 0.35% of all), similar ones and a draw of the others.

SMILES | TNAP inh noacc | TNAP inh hiacc | PKD1 inh | TNAP act hi DEA | others
CCCCc1nc(SCC(=O)Nc2ccc(S(N)(=O)=O)cc2)n[nH]1 | 60* | -1 | -7 | 1
Cc1ccc(S(=O)(=O)Nc2ccc(O)c(Sc3ncn[nH]3)c2)cc1 | 74* | -4 | 0 | 1
NS(=O)(=O)c1cccnc1Nc1c(Cl)cccc1Cl | 58* | 52* | -4 | 0.5
O=C(COc1ccccc1C(=O)N/N=C\c1ccc(O)c(O)c1)N/N=C/c1ccc(O)c(O)c1 | 92* | 60* | 13 | 0.4
Cc1ccc(C(=O)Nc2cc([N+](=O)[O-])ccc2C)cc1 | -17 | -5 | -7 | 1.1
CCOc1ccc(C(=O)OCC(=O)Nc2cc(C)on2)cc1OCC | -5 | 0 | -5 | 1
CCOC(=O)c1cc(-c2ccc(C)o2)n[nH]1 | 68* | 0 | -5 | 1
O=C(O)c1cc(-c2ccccc2Cl)n[nH]1 | 96* | 10 | 3 | 0.9
Cc1cc(C(=O)CSc2n[nH]c(-c3ccccc3F)n2)c(C)n1Cc1cccs1 | 91* | 2 | 5 | 1
CCN(CC)CCSc1nc2ccccc2c(=S)n1-c1ccccc1 | -1 | 5 | -1 | 1
COc1ccc(-c2[nH]ncc2CN(C)Cc2cccnc2)c(OC)c1 | 0 | -6 | -2 | 1.1
CC(C)Sc1nc2ncnc(N)c2[nH]1 | 58* | -2 | 6 | 1
CCCN1CCN(C(c2cc3cc4c(cc3[nH]c2=O)OCO4)c2nnnn2C(C)(C)C)CC1 (stereo unspecified) | 16 | 0 | -6 | 1
COC(=O)c1cc(-c2cccc(OC)c2)n[nH]1 | 46 | -3 | -3 | 1
Cc1ccc(C(=O)Nc2ccc3c(c2)nc2n3CCSC2)cc1 | 26 | -6 | -5 | 1.1
Cc1cc(C)c2c(NC(N)=S)n[nH]c2n1 | 0 | -2 | 1 | 1
Cc1ccc(-c2nc(N=Nc3ccc(O)cc3)n[nH]2)cc1 | 68* | 33 | -1 | 0.7
CC1CC(=O)c2cnc(Nc3cccc(C(F)(F)F)c3)nc2C1 (stereo unspecified) | -10 | 0 | -17 | 1
Cc1ccc(NC(=O)C2CCCN(S(=O)(=O)c3cccs3)C2)cc1 (stereo unspecified) | -10 | -3 | -10 | 1
Cn1cccc1-c1cc(C(=O)N2CCc3c([nH]c4ccccc34)C2c2ccccn2)[nH]n1 (stereo unspecified) | 18 | -3 | 0 | 1
CC1(C)Cc2c(c(N3CCOCC3)nc3snc(Br)c23)CO1 | 7 | -2 | 10 | 1
O=S(=O)(c1ccc2c(c1)OCCO2)N1CCN(Cc2ccc3c(c2)OCO3)CC1 | -3 | -1 | 1 | 1
COC(=O)c1cc(Nc2cc(C)nc3ncnn23)cc(C(=O)OC)c1 | 2 | 0 | 5 | 1
O=C(CNS(=O)(=O)c1ccccc1)NNC(=O)C(Cl)Cl | 92* | -6 | -3 | 1.1
Nc1ncnc2nc(Sc3ccc(Cl)cc3)[nH]c12 | 15 | -4 | 0 | 1
SMILES | TNAP inh noacc | TNAP inh hiacc | PKD1 inh | TNAP act hi DEA | others
CNC[C@H](O)c1cccc(O)c1 | -6 | 3 | 5 | 1
O=C(N/N=C\c1ccc(Br)o1)C1COc2ccccc2O1 (stereo unspecified) | -3 | -1 | -3 | 1
Cn1c(=O)oc2cc(S(=O)(=O)N3CCN(Cc4ccc5c(c4)OCO5)CC3)ccc21 | 5 | -3 | 80* | 1 | FP interf 140K=-11
COC(=O)c1cc(-c2ccc(C)cc2)n[nH]1 | 90* | -2 | 1 | 1
CCCCc1nc(SCC(=O)Nc2ncccn2)n[nH]1 | 58* | 1 | -10 | 1
CC(C)c1cc(C(=O)N/N=C/c2cccnc2)n[nH]1 | 63* | 4 | -1 | 1
CCN1/C(=C/C(C)=C/c2sc3ccccc3[n+]2CC)Sc2ccccc21 | 59* | 44 | 1 | 0.6
CCOC(=O)c1cc(-c2cc3ccccc3o2)n[nH]1 | -15 | -3 | -10 | 1
COc1ccc(-c2cc(=O)[nH][nH]2)cc1 | -14 | -4 | -3 | 1
Cc1cc(NCCCO)n2nc(-c3cccs3)cc2n1 | -2 | 1 | -1 | 1
COCCNC(=O)c1ccccc1N(Cc1ccccc1)S(=O)(=O)c1ccc(C)cc1 | -4 | 1 | -3 | 1

Screening data as filed in PubChem BioAssay.
